How the values were obtained:
[1] = target: T1, Integrin alpha-IIb/beta-3 (Homo sapiens, UniProt P05106+P08514); assay: Antagonist activity at GP2b/GP3a receptor in human platelet rich plasma assessed as inhibition of ADP-induced platelet aggregation at 50 uM preincubated for 1 min followed by ADP addition by aggregometric method relative to control
Outline: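 Human PRP from apheresis platelets, PPP from centrifugation at 3000r/min for 10 min used as reference. Compound in saline or 0.2% aqueous DMSO added to PRP, incubated 1 min, then ADP 20 μM (per table footnotes; methods list 10 μM) added. Light transmission aggregometry at 37°C, maximal aggregation vs PPP. Inhibition relative to control aggregation ratio. IC50 from at least four concentrations.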

[2] = target: T1, Integrin alpha-IIb/beta-3; assay: Displacement of fibrinogen from human platelet GP2b/GP3a receptor after 2 hrs by ELISA
Outline: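 Plates coated overnight at 4°C with fibrinogen 10 µg/ml in 0.1 M carbonate pH 9.5, blocked with 1% BSA. Purified human platelet GPIIb/IIIa (20 µg/ml) added with samples for 2 h in Tris/NaCl/CaCl2/Tween buffer pH 7.5. Bound receptor detected with anti-β3 antibody (1 h, 37°C) and alkaline phosphatase conjugate with pNPP, A405. BSA-only wells subtracted. Triplicate.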

Mus musculus [3] = assay: Toxicity in ICR mouse assessed as bleeding time at 30 mg/kg, iv administered 30 mins prior to test by tail transection method; type: organism-based; settings: in vivo, 0.5 h
Outline: (§1)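 ICR mice dosed 30 min before test, saline as control. Anesthetized with 5% chloral hydrate i.p., kept at 37°C on a heating pad. 3-mm tail tip cut off and tail immersed in 37°C saline. Time until bleeding stopped for more than 5 s recorded, accumulated within 20 min. n=6.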

Rattus norvegicus [4] = assay: Anti-thrombotic activity in iv dosed Sprague-Dawley rat arterio-venous shunt thrombosis model assessed as reduction in thrombus weight pretreated for 15 mins followed by arteriovenous shunt thrombosis induction measured after 20 mins; type: functional, organism-based
Outline: (§2)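 SD rats of both sexes, 180~220 g, dosed by tail vein injection. After 15 min, anesthetized with 10% chloral hydrate (3 ml/kg i.p.). Shunt catheter placed between left jugular vein and right common carotid artery, opened 20 min. Thrombus dried at 60°C for 20 min and weighed without the thread. n=6.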

Mus musculus [5] = assay: Toxicity in ICR mouse assessed as bleeding time at 3 mg/kg, iv administered 30 mins prior to test by tail transection method; type: organism-based; settings: in vivo, 0.5 h; outline: as §1
Rattus norvegicus [6] = assay: Anti-thrombotic activity in Sprague-Dawley rat arterio-venous shunt thrombosis model assessed as reduction in thrombus weight at 10 mg/kg, iv pretreated for 15 mins followed by arteriovenous shunt thrombosis induction measured after 20 mins relative to control; type: functional; design: scale not given: the % may be the effect or the level left; outline: as §2
Mus musculus [7] = assay: Toxicity in ICR mouse assessed as bleeding time at 15 mg/kg, iv administered 30 mins prior to test by tail transection method; type: organism-based; settings: in vivo, 0.5 h; outline: as §1

inhibition [1]	Compound	also measured
> 99.5%	N=C(N)c1ccc(COc2ccc3cc(CC(NC(=O)c4ccc([N+](=O)[O-])cc4)C(=O)O)ccc3c2)cc1 (racemic)	–
50.2%	N=C(N)c1ccc(COc2ccc3cc(CC(NS(=O)(=O)c4ccc(Br)cc4)C(=O)O)ccc3c2)cc1 (racemic)	–
62.9%	N=C(N)c1ccc(COc2ccc3cc(CC(NS(=O)(=O)c4ccc([N+](=O)[O-])cc4)C(=O)O)ccc3c2)cc1 (racemic)	–
99.1%	O=C(O)C(Cc1ccc2cc(OCCCN3CCNCC3)ccc2c1)NS(=O)(=O)c1ccc(Br)cc1 (racemic)	–
> 99.5%	N=C(N)c1ccc(COc2ccc3cc(CC(NS(=O)(=O)c4ccccc4)C(=O)O)ccc3c2)cc1 (racemic)	IC50 [2]: 1330 nM; inhibition [2]: Dose-dependent effect
< 5%	O=C(O)C(Cc1ccc2cc(OCC3CCNCC3)ccc2c1)NS(=O)(=O)c1ccc(Br)cc1 (racemic)	–
38.1%	O=C(O)C(Cc1c[nH]c2ccc(OCCCCC3CCNCC3)cc12)NS(=O)(=O)c1ccc(Br)cc1 (stereo not drawn)	–
91.2%	O=C(O)C(Cc1ccc2cc(OCCCCN3CCNCC3)ccc2c1)NS(=O)(=O)c1ccc(Br)cc1 (racemic)	–
< 5%	O=C(O)C(Cc1ccc2cc(OCCC3CCNCC3)ccc2c1)NS(=O)(=O)c1ccc(Br)cc1 (racemic)	–
–	Cl.O=C(O)C(Cc1ccc2cc(OCCCN3CCNCC3)ccc2c1)NS(=O)(=O)c1ccccc1 (racemic)	Time (Mus musculus [3]): 9.28 min; IC50 [2]: 80 nM; inhibition [2]: Dose-dependent effect; Activity (Rattus norvegicus [4]): Dose-dependent effect; Time (Mus musculus [5]): 6.72 min; Activity (Rattus norvegicus [6]): 40%; Time (Mus musculus [7]): 8.63 min
49.4%	N=C(N)c1ccc(COc2ccc3cc(CC(NC(=O)c4ccccc4)C(=O)O)ccc3c2)cc1 (racemic)	–
< 5%	O=C(O)C(Cc1ccc2cc(OCCCC3CCNCC3)ccc2c1)NS(=O)(=O)c1ccc(Br)cc1 (racemic)	–
23.3%	N=C(N)c1ccc(COc2ccc3cc(CC(NC(=O)c4ccc(F)cc4)C(=O)O)ccc3c2)cc1 (racemic)	–
> 99.5%	CCCC(=O)NC(Cc1ccc2cc(OCc3ccc(C(=N)N)cc3)ccc2c1)C(=O)O (racemic)	–
32.4%	COc1ccc(C(=O)NC(Cc2ccc3cc(OCc4ccc(C(=N)N)cc4)ccc3c2)C(=O)O)cc1 (racemic)	–
97.3%	O=C(O)C(Cc1ccc2cc(OCCN3CCNCC3)ccc2c1)NS(=O)(=O)c1ccc(Br)cc1 (racemic)	–
21.5%	COc1ccc(S(=O)(=O)NC(Cc2ccc3cc(OCc4ccc(C(=N)N)cc4)ccc3c2)C(=O)O)cc1 (racemic)	–
> 99.5%	Cc1ccc(S(=O)(=O)NC(Cc2ccc3cc(OCc4ccc(C(=N)N)cc4)ccc3c2)C(=O)O)cc1 (racemic)	–
> 99.5%	CCCCS(=O)(=O)NC(Cc1ccc2cc(OCc3ccc(C(=N)N)cc3)ccc2c1)C(=O)O (racemic)	–
49.7%	N=C(N)c1ccc(COc2ccc3cc(CC(NC(=O)c4cccc(F)c4)C(=O)O)ccc3c2)cc1 (racemic)	–
